Source: PubChem BioAssay
A selection: hits, their analogues and other compounds. The true share with any hit is near 2.6%.
EP2 modulator = modulates human prostaglandin E2 receptor EP2 signaling. P43116. EP2-expressing cells, cAMP HTRF FRET, PGE2 co-stimulation. induction, % at 25 µM. 260,000 tested, 0.83% active. AID 940;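 active means compounds whose cAMP rise, as percent of the full-agonist control response, exceeds 60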;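 further: rat C6 glioma line stably carrying human EP2 under a CMV promoter; the protocol text gives 20 µM as final concentration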
Target sequence (P43116 whole entry, looked up): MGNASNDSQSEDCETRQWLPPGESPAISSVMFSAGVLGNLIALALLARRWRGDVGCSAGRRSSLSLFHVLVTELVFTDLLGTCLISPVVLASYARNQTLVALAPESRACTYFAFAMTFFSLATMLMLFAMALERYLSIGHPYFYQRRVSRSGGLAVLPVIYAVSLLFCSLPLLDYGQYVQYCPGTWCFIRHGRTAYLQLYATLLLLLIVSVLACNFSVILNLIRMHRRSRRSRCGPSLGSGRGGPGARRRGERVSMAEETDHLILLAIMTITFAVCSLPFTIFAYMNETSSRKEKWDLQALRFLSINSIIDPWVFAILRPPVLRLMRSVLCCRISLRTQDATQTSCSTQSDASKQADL
T cell modulator = T cell immune modulators affecting CD8 T cell-vesicle binding | response (vesicle binding), % at 7 µM | 2C CD8+ T cell-vesicle binding, flow cytometry; active compounds read low | 330,000 tested, 0.068% active;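 active means response, share of CD8 T cells binding vesicles, and their 90th percentile fluorescence all below set limits, cut at about 80% in these data, passing the limit was not always enough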;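 further: values below 100% mean blocked vesicle binding to the CD8+ T cells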
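incubation = binding step 1.5 h, 37 °C, antibody labelling 20 min, ice | test system = 2C mouse CD8+ T cells | read-out basis = percent CD8+ FL2 mean versus row control | controls = Peptide-free naked vesicles (low) and QL9 vesicles with 0.7% DMSO vehicle (high) | detection = flow cytometry of vesicle-bound cells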
MC4R barr agon = agonists of human melanocortin 4 receptor (MC4R) beta-arrestin. P32245. U2OS MC4R beta-arrestin complementation, luminescence; percent of melanotan II response, DMSO zero. activation, % at 8.9 µM. 360,000 tested, 0.98% active;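 active means activation above a per-plate cutoff, the mean activation of sample wells on that plate plus 3 SD, cut at about 8% in these data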
EP2 antag = blocks the human prostaglandin E2 receptor EP2; AID 1422; 260,000 tested, 0.52% active; inhibition, % at 25 µM; C6 glioma cells expressing human EP2, cAMP TR-FRET; cells stimulated with saturating PGE2;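 active means percent inhibition above 40 after rounding to a whole number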;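 further: rat C6 glioma host cells with rolipram phosphodiesterase inhibitor present; the protocol text gives 20 µM as final concentration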
MC4R antagonist = blocks human MC4R cAMP signaling; P32245; MC4R-expressing cells, MTII-stimulated cAMP, LANCE TR-FRET; inhibition, % at 6.5 µM; 360,000 tested, 0.48% active;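 active means inhibition above its plate's cutoff, the mean of tested wells on that plate plus 3 SD, cut at about 29% in these data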
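system = U2OS cells with stable human MC4R expression | also added = Melanotan II challenge after compound preincubation | dosing = one concentration, 6.5 µM nominal | incubation = compound 30 min, challenge 1 h, detection 1 h | measured by = TR-FRET with Eu-cAMP and labeled anti-cAMP, 671 nm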
Granule exo inh = blocks lytic granule exocytosis. inhibition, % at 10 µM. TALL-104 LAMP-1 surface exposure, flow cytometry; cells stimulated with thapsigargin and PMA. 360,000 tested, 0.66% active;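 active means inhibition above about 55%, limit read from the data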
A number is an active result; i = inactive; nt = no result given; ! = not active in a repeat.

SMILES	EP2 modulator	T cell modulator	MC4R barr agon	EP2 antag	MC4R antagonist	Granule exo inh
CCOC(=O)c1oc2ccc(OC)cc2c1CSc1ccccn1	62.3	nt	nt	i	nt	nt
Cc1csc(NC(=O)c2ccc(OCC3CCCO3)cc2)n1 (configuration not stated)	i	i	i	i	i	i
CCC1=NN2C(=N)/C(=C\c3ccc(OCCOc4ccccc4)c(OC)c3)C(=O)N=C2S1	nt	i	nt	nt	nt	nt
O=C(/C=C/c1cc[n+](CC(=O)c2ccc3cccc4c3c2CC4)cc1)c1ccc2cccc3c2c1CC3	i	i	i	i	i	70
O=C(CNS(=O)(=O)c1ccccc1)NCC(=O)N1CCCCC1	nt	i	i	nt	i	i
COc1ccc(CCN2C(=O)CC(N3CCN(c4ccccn4)CC3)C2=O)cc1OC (configuration not stated)	i	i	i	i	i	i
CS(=O)(=O)c1sc2nc(-c3cccs3)cc(-c3ccccc3)c2c1N	i	i	i	48.8	i	i
COc1ccc2oc(C(=O)NC(C)c3ccccn3)c(C)c2c1 (configuration not stated)	nt	i	i	nt	i	i
O=C(O)c1ccc(-c2nc(-c3ccc(Cl)c(Cl)c3)cs2)cc1	i	i	i	i	31.2	i
COc1cc(C=c2c3ccccc3n3c2cc(-c2ccccc2)[n+]3C)cc(OC)c1OC	nt	nt	i	nt	i	i
CCC1CCCCN1CCCNC(=O)CS(=O)(=O)Cc1nc(-c2cccc(OC)c2)oc1C (configuration not stated)	nt	i	i	nt	i	i
CCOC(=O)/C(=N\Nc1ccccc1[N+](=O)[O-])c1csc(N)n1	i	i	i	i	i	i
N#Cc1cc2cc3c(cc2nc1SCC(=O)Nc1ccc2c(c1)OCCO2)OCCO3	i	nt	nt	i	nt	nt
COC(=O)[C@]1(C)N[C@H](CN(C)S(=O)(=O)c2ccc(OC(F)(F)F)cc2)[C@@H]2C(=O)N(C)C(=O)[C@@H]21	nt	0.0	i	nt	i	i
COc1cc(/C=C/C(=O)N2CCCc3ccccc32)cc(OC)c1OC	i	i	i	i	i	i
S=c1nc(NCCc2ccccc2Cl)c2ccccc2[nH]1	nt	i	12.1	nt	i	i
O=C(NCC(O)c1ccccc1)c1ccccc1 (configuration not stated)	i	i	i	i	i	i
CC(=O)NC(=O)c1cnn(-c2ccccc2)c1N	i	i	i	i	i	i
CCOC(=O)C1CCCN(Cc2ccc(-c3ccccc3)cc2)C1 (configuration not stated)	nt	i	i	nt	i	i
Clc1ccc2c(c1)c1cc(Cl)ccc1n2CN1CCOCC1	64	i	i	i	i	i
O=C(NNC(=O)C1CCN(Cc2ccccc2)CC1)c1cccc(Cl)c1	i	i	i	i	i	i
O=c1[nH]c(CN2CCN(Cc3ccccc3)CC2)nc2scc(-c3ccccc3)c12	i	i	i	i	i	i
Cc1occc1-c1nnc(SCC(=O)N2CCN(c3ccccc3F)CC2)n1C	75.3!	i	nt	i	nt	nt
Cc1ccc(Cn2c(=O)c3ccccc3n3nc(C)cc23)cc1	i	i	8.2	i	i	i
N=C(N)SCCc1ccccn1	i	nt	nt	43.8!	nt	nt
SMILES	EP2 modulator	T cell modulator	MC4R barr agon	EP2 antag	MC4R antagonist	Granule exo inh
O=C(CCn1cccc(C(F)(F)F)c1=O)Nc1cccc(C(F)(F)F)c1	i	i	i	i	i	i
O=C(NNc1c(F)c(F)cc(F)c1F)c1cc2ccccc2oc1=O	i	0.0	i	i	i	i
O=C(N/N=C/c1cn(-c2ccccc2)nc1-c1cc2ccccc2o1)c1cccnc1	i	i	i	i	i	75
CCOC(=O)N1CCC2(CC1)C(C(=O)C13CC4CC(CC(C4)C1)C3)C2(C#N)C#N (configuration not stated)	i	i	i	i	i	71
C[C@H](NC(=O)c1nc[nH]c1C(=O)N[C@@H](Cc1ccccc1)C(=O)OC(C)(C)C)c1ccccc1	64	i	i	i	i	i
CC1(C)Oc2ccc3ccc(=O)oc3c2/C(=C/Nc2cccc(O)c2)C1=O	i	i	8.6	i	i	i
COC(=O)C(C)Oc1cc(OC(C)C(=O)OC)c2c(-c3ccccc3)cc(=O)oc2c1 (configuration not stated)	nt	i	i	nt	i	62.7
O=S(=O)(Nc1ccccc1N1CCCC1)c1ccccc1C(F)(F)F	nt	nt	i	nt	i	i
Cc1noc(C)c1S(=O)(=O)N(C)C[C@H]1OCc2cnnn2CCCC(=O)N([C@H](C)CO)C[C@@H]1C	nt	nt	i	nt	i	i
COc1cc(C(=O)N2CCCCC2c2cc(C(=O)Nc3ccccc3)no2)cc(OC)c1C (configuration not stated)	nt	nt	i	nt	i	i
CCOC(=O)CSc1nc2c(C)c(C)ccc2cc1C	88	nt	nt	i	nt	nt
COc1ccc2cc3cc(C(=O)Nc4cc(OC)c(OC)c(OC)c4)oc3nc2c1	i	i	i	i	i	i
Cc1cc(Nc2ccccc2)nc(NCc2ccccc2)n1	i	i	i	i	i	i
Cc1[nH]c2ccccc2c1-c1cc(-c2cc(-c3c(C)[nH]c4ccccc34)nc(N)n2)nc(N)n1	i	nt	nt	42.4	nt	nt
Cc1ccc(S(=O)(=O)/N=C2/C=C(Sc3ncn[nH]3)C(=O)c3ccccc32)c(C)c1	i	i	nt	54.3	nt	nt
Cc1cc(C)cc(NC(=O)CSc2nc(CSc3ccc(Cl)cc3)cc(=O)[nH]2)c1	i	i	8.6	i	i	i
Cc1ccc(C)c(NC(=O)c2cc(-c3ccccc3)nn2-c2ccccc2)c1	63.5	i	i	i	i	i
O=C(Nc1nc2c(s1)CCCC2)C1COc2ccccc2O1 (configuration not stated)	i	38.2	i	i	i	i
CCOC(=O)c1oc2ccccc2c1NC(=O)c1ccc2c(c1)OCO2	i	i	9.4	i	i	i
COc1ccc(-c2noc(CSc3nc4sc(C)c(C)c4c(=O)n3-c3ccccc3)n2)cc1	i	i	i	i	i	i
CC(C)C[C@H](NC(=O)c1nc[nH]c1C(=O)NCC(=O)OC(C)(C)C)C(=O)OCc1ccccc1	i	i	9.4	i	i	i
COc1ccc(OC)c(C2=Nn3c(nnc3-c3ccncc3)SC2)c1	nt	i	i	nt	i	64.3
OCC1(Cc2ccccc2F)CCCN(CCc2ccccc2)C1 (configuration not stated)	nt	i	i	nt	i	i
CCOC(=O)c1ccc(NC(=O)CSc2nc3cc4c(cc3cc2C#N)OCCO4)cc1	82.7	nt	nt	i	nt	nt
Fc1cccc(F)c1C(Nc1nncs1)Nc1nncs1	i	nt	nt	46	nt	i
CCOC(=O)C1=C(c2ccccc2)NC(=O)NC1c1ccc(O)c(Cl)c1 (configuration not stated)	nt	i	52	nt	i	i
O=C(Nc1ccccc1O)c1ccc(C(=O)c2ccccc2)o1	nt	i	i	nt	i	i
COc1cc(C(=O)NCC(c2cccs2)N2CCOCC2)ccc1OCc1ccccc1 (configuration not stated)	nt	nt	i	nt	i	i
